HCV NS3 hel inh: blocks Hepatitis C virus NS3 helicase unwinding | NS3 helicase DNA unwinding, Cy5 molecular beacon fluorescence | inhibition, % at 10.9 µM | 290,000 compounds, 0.56% hits | AID 1800;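 active = inhibition above the mean of all tested compounds plus 3 SD, set per campaign, cut at about 35% in these data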;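 note: 0% = DMSO wells and 100% = thioflavine S control wells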
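Assay system: hepatitis C virus NS3 helicase domain fragment enzyme. Also added: annealed dual-labelled DNA beacon duplex, ATP-started. Timing: 1 h reaction at 25 °C, ATP-initiated. Technique: Cy5 fluorescence at 0 and 60 min, beacon hairpin quenching. Evaluation: % inhibition of unwinding. Replication: one well per compound.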
GPR7 antagonist: human neuropeptides B/W receptor 1 antagonism; P48145; GPR7-expressing cells, fluorescence antagonist assay; inhibition, % at 4.4 µM; 290,000 compounds, 1.1% hits; in the data active = inhibition above about 16%, passing the limit was not always enough;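 note: cells stimulated with the agonist NPW; 0% = agonist with vehicle and 100% = vehicle without agonist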
Target sequence (P48145 whole entry, looked up): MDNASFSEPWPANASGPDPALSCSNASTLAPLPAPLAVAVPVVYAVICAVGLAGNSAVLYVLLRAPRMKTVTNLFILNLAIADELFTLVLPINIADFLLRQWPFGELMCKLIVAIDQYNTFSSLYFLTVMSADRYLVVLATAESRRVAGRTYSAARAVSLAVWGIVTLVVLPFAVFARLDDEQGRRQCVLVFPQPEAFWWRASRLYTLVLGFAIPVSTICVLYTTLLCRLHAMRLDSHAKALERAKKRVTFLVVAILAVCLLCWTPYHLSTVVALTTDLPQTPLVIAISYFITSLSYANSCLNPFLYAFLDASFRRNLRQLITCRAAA
EBV gp42 block: blocks Epstein-Barr virus glycoprotein 42 binding; Q1HVG2; Fluorescence polarization binding assay, mP read-out; inhibition, % (tested at 21.74 µM); AID 1085; 220,000 compounds, 0.42% hits; in the data active = inhibition above about 50%
core dimer inh: HCV core protein dimerization inhibition. TR-FRET GST/Flag-core106 dimerization, 1536-well. inhibition, % at 5 µM. 300,000 compounds, 0.33% hits. AID 1899;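 active = inhibition above the mean of all tested compounds plus 3 SD, set per screening campaign, cut at about 45% in these data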
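assay system = GST-tagged and Flag-tagged HCV core protein residues 1-106 | controls = unlabelled core106 and no-GST-core106 wells | incubation = compound-protein-antibody incubation 4 h at 22.5 °C | probe or stimulus = Eu donor and XL665 acceptor anti-tag antibodies | read-out = % inhibition based on acceptor/donor emission ratio | signal = TR-FRET 671 and 617 nm emission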
ZTA DNA inh: blocks Epstein-Barr virus ZTA, an EBNA-1 counter-screen; P03206; ZTA-DNA binding, fluorescence polarization; inhibition, % at 11 µM; 320,000 compounds, 0.15% hits; in the data active = inhibition above about 33%
Target sequence (P03206 whole entry, looked up): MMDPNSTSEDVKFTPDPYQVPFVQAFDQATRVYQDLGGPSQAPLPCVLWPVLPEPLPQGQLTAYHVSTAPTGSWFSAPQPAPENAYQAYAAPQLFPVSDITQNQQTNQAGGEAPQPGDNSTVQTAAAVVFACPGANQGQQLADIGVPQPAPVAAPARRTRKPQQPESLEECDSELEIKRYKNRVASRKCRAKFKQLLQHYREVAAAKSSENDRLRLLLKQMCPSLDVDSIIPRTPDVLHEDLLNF
EBNA-1 inh: blocks EBNA-1 binding to DNA | AID 1950 | inhibition, % at 14.8 µM | EBNA-1 DNA binding, fluorescence polarization | 300,000 compounds, 0.34% hits; in the data active = inhibition above about 28%
GPR7 antag cf: human GPR7 antagonism, confirmation assay | shares compounds with GPR7 antagonist | GPR7-expressing cells, calcium fluorescence antagonist mode | inhibition, % at 4.4 µM | 2,400 compounds, 52% hits | AID 1952; in the data active = inhibition above about 24%;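 note: stimulated with the GPR7 agonist NPW; 0% = agonist plus vehicle and 100% = vehicle alone without agonist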
MCHR1 antag: antagonizes human MCHR1, a GPR7 antagonist counter-screen. 2,400 compounds, 62% hits. inhibition, % at 4.4 µM. MCHR1-expressing cells, fluorescence antagonist assay. shares compounds with GPR7 antagonist; in the data active = inhibition above about 22%;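 note: 0% = vehicle with agonist and 100% = vehicle without agonist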
Starred values were filed as active, the others as inactive; . = not tested or not shown. An excerpt weighted towards active compounds, which were near 2.3% of everything screened.

SMILES	HCV NS3 hel inh	GPR7 antagonist	EBV gp42 block	core dimer inh	ZTA DNA inh	EBNA-1 inh	GPR7 antag cf	MCHR1 antag
Cc1cc(C)cc(NC(=O)c2nnn(Cc3cc(C)ccc3C)c2N)c1	-13	51*	-7	6	-17	-11	87*	91*
Cc1ccccc1-n1ncc2c1CC(C)(C)CC2NC(=O)c1cn[nH]c1C (centres undefined)	2	-11	.	-2	4	7	.	.
CCOc1ccccc1CN1CCN(CC2=Cc3cc(OC)ccc3OC2)CC1CCO (centres undefined)	-40	31*	-5	-2	0	-6	1	3
Cc1ccc(C)c(NC(=O)C(=O)NCC2CCCN2S(=O)(=O)c2cccs2)c1 (centres undefined)	.	.	.	3	19	8	.	.
NC(=O)c1ccc(NC(=O)COc2ccc(-n3cnnn3)cc2)cc1	.	.	.	.	-4	.	.	.
Cc1ccc(-n2nnnc2SCC(=O)N2CC(=O)Nc3ccccc32)cc1	-2	-2	-18	4	-2	5	.	.
Cc1ccc(C(=O)N2CCN(S(=O)(=O)c3ccccc3)CC2)s1	.	.	.	0	2	-6	.	.
O=C(Nc1ccccc1Cl)c1ccc2nccnc2c1	13	-2	.	4	-9	8	.	.
COc1cccc(-n2c(SCC(=O)NCC3CCCO3)nc3c([nH]c4ccccc43)c2=O)c1 (centres undefined)	-7	-21	.	-7	-8	-2	.	.
CCCCn1cnc2c(c(-c3ccccc3)c(-c3ccccc3)n2Cc2ccco2)c1=N	-67	32*	-17	2	4	-1	54*	97*
CCOC(=O)c1cnc(-c2ccccc2)nc1N	1	-4	4	-4	9	7	.	.
CCOC(=O)C(=O)Nc1cc(Cl)ccc1C	-1	-13	-6	-13	-25	-16	.	.
CN1CCN(C2Cc3ccccc3Sc3ccc(Cl)cc32)CC1 (centres undefined)	.	.	.	-4	12	7	.	.
CCOc1ccc(NC(=S)N2CCC(NC(=O)C3CCCCC3)CC2)cc1	13	28*	.	-4	-5	-9	-8	3
CCOC(=O)N1CCC2(CC1)C(C#N)=C(N)Oc1n[nH]c(C)c12	0	-5	5	5	-6	5	.	.
O=C1NC(=O)C2(COC(c3cccc([N+](=O)[O-])c3)OC2)S1 (centres undefined)	4	-7	-4	-4	-27	-1	.	.
O=C(CN1C(=O)/C(=C\c2ccco2)SC1=S)Nc1ccc(O)cc1C(=O)O	31	-3	.	0	28	5	.	.
Cc1ccccc1-c1nnn(CC(=O)NCc2ccc3c(c2)OCO3)n1	-3	-7	0	-1	16	22	.	.
Cc1nc2nc(NC(=O)c3ccco3)nn2c(C)c1Cl	5	-15	.	-5	9	2	.	.
COc1cccc(-c2cc3nc(-c4ccccc4)cc(=O)n3[nH]2)c1	8	36*	.	-4	-8	6	24*	37*
CC1(C)CC(=O)c2sc(NS(=O)(=O)c3ccc(F)cc3)nc2C1	2	6	-6	4	14	11	.	.
CCOC(=O)Nc1ccc2c(c1)N(C(=O)CN1CCN(C)CC1)c1ccccc1S2	-14	-1	-15	-2	-17	-15	.	.
O=C1CSC(=S)N1/N=C/c1c(F)cccc1F	8	-10	.	3	1	-3	.	.
O=C(COC(=O)CCc1nc2ccccc2s1)Nc1nc(-c2ccccc2)cs1	-5	-9	-6	12	-7	-3	.	.
Cc1ccc(C)c(N2CCN(C(=O)C3CCN(S(=O)(=O)c4c(C)noc4C)CC3)CC2)c1	20	32*	-14	0	-5	-5	21	47*
SMILES	HCV NS3 hel inh	GPR7 antagonist	EBV gp42 block	core dimer inh	ZTA DNA inh	EBNA-1 inh	GPR7 antag cf	MCHR1 antag
CCN(CC)S(=O)(=O)c1ccc(OC)c(NS(=O)(=O)c2cccc(C(=O)O)c2)c1	11	-7	-16	-9	-7	4	.	.
CCOc1ccc2nc(NC(=O)CSc3cn[nH]n3)sc2c1	-13	22*	.	2	-1	-2	-4	6
O=C(NC1CCCC1)C(c1ccc(F)cc1)N(Cc1ccccc1)C(=O)c1csnn1 (centres undefined)	-3	23*	.	-2	2	8	32*	22*
CCCc1nc2ccccc2n1Cc1ccccc1OC	6	-3	4	-3	-3	8	.	.
CC1CCCC(NC(=O)C2c3ccccc3C(=O)N2Cc2cccs2)C1C (centres undefined)	3	40*	8	-6	-13	-1	28*	24*
CCc1nc(Nc2ccc(OC)c(OC)c2)c2nnn(Cc3ccccc3Cl)c2n1	-3	-14	6	1	4	12	.	.
COc1ccccc1C(=O)N/C(=C\c1cn(C)c2ccccc12)C(=O)N1CCCC1	-4	-10	.	0	10	7	.	.
CC(=O)c1ccc(NC(=S)NC(C)c2ccc(Cl)cc2Cl)cc1 (centres undefined)	2	44*	4	10	1	1	61*	73*
COc1ccc(-n2ccnc(SCC(=O)NCc3ccccc3Cl)c2=O)cc1	23	48*	.	-17	0	-10	14	21
CN(C)c1oc(-c2ccc(Cl)cc2)nc1S(=O)(=O)c1ccccc1	1	-9	-2	7	5	7	.	.
COc1ccc(Oc2ccc(/C=C/C(=O)c3ccc(O)cc3)cc2[N+](=O)[O-])cc1	-9	26*	-3	10	4	2	77*	87*
COC(=O)c1cc(NC(=O)c2c(-c3c(Cl)cccc3Cl)noc2C)ccc1N1CCOCC1	15	24*	-22	4	5	7	1	7
CCC1Oc2ccc(C)cc2N(CC(=O)NC2CCCCC2)C1=O (centres undefined)	-2	32*	.	-20	-6	1	20	16
O=C(Nc1ccc2snnc2c1)Nc1cccc2ccccc12	-12	36*	11	-1	10	3	40*	77*
CCc1ccc([C@@H]2C[C@H]3CN(Cc4ccccc4OC)C(=O)[C@]34CCCN24)cc1	18	24*	-18	6	0	6	3	-1
